The values below come from ChEMBL document CHEMBL2086367, “Novel oxysterols activate the Hedgehog pathway and induce osteogenesis” (Bioorg Med Chem Lett, 2012).

A short description of data set [1]: Metabolic stability in human liver microsomes assessed as compound remaining after 1 hr. The note with it: read-out: Stability. The data set is classed as ADME, Microsome.
Data set [2] relates to Rattus norvegicus. As to the kind of experiment: Osteogenetic activity in Sprague-Dawley rat assessed as increase in bone volume in callus at 4 mg/kg measured after 8 weeks by MicroCT analysis. The data set is classed as functional, organism-based. More on the design: dose 4 mg/kg. The essentials:
(§1)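 Sprague Dawley rats; compound in DMSO at 50 mg/mL, 40 µL loaded onto collagen sponge, held 1–2 h at room temperature, implanted bilaterally between L4 and L5 after decorticating transverse processes; 4 mg/kg. After 8 weeks, segment stability scored by manual palpation (n = 10/group, Kruskal-Wallis); formalin-fixed tissue scanned by microCT at 18 µm resolution for callus bone volume.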

For a further data set, the target named is Sonic hedgehog protein (Mus musculus, UniProt Q62226). The data set is described as follows: Activation of SHh in mouse Light2 cells assessed as induction of Gli-mediated luciferase activity after 24 hrs by reporter gene assay. The data set is classed as cell-based. A digest of the protocol: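 SHHLight2 cells (8×Gli response elements driving firefly luciferase; constitutive Renilla) seeded at 10,000 cells/well in DMEM/10% FCS. After 24 h, compound added in DMEM/0.5% FCS, triplicate wells. Firefly and Renilla luciferase read 24 h later; firefly divided by Renilla per well, expressed relative to DMSO-treated cells.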
Sequence of Sonic hedgehog protein (Q62226 25-198 limits assumed): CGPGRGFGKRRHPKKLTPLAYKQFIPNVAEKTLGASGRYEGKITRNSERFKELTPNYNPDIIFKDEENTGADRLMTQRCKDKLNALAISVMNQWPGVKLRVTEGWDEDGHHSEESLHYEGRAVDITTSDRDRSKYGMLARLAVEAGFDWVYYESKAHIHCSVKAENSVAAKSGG

The subject of data set [3] is Rattus norvegicus. The data set is described as follows: Osteogenetic activity in Sprague-Dawley rat assessed as increase in mechanical stability of the vertebral segments at 4 mg/kg measured after 8 weeks by manual palpation. The data set is classed as functional, organism-based. More on the design: dose 4 mg/kg. The essentials: as §1
In the next data set the test system is C3H 10T1/2. As to the kind of experiment: Osteogenetic activity in mouse C3H10T1/2 cells assessed as increase in osteocalcin expression at 3.3 uM after 10 days by RT-PCR analysis relative to control. The data set is classed as functional.
Data set [4] is described as follows: Half life in human liver microsomes incubated up to 60 mins. The data set is classed as ADME, Microsome. The essentials:
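Pooled human liver microsomes with NADPH; sampling at 0, 15, 30, 45 and 60 min to derive intrinsic clearance half-life.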

Data set [5] can be described thus: Half life in human liver microsomes incubated up to 120 mins at pH 7.4. The data set is classed as ADME, Microsome.

Each structure is given as a SMILES string. Active and inactive are the calls of the source. The calls are words filed in the database; no cut-off is given here. Where only a bound is given, the exact number is not on record here.

On to `CCCCCC[C@](C)(O)[C@H]1CC[C@H]2[C@@H]3C[C@H](O)[C@H]4C[C@@H](O)CC[C@]4(C)[C@H]3CC[C@@]21C`, for which, in data set [1], the remaining at 1 h stood at 2%. The outcome in the data set on Rattus norvegicus [2] was Active. On Sonic hedgehog protein, the EC50 was found to be 400 nM. Further, in the data set with Rattus norvegicus [3], the result was inactive. For the same compound, the “fold change (FC)” value in the data set with C3H 10T1/2 worked out at 36.

Consider `[2H][C@H](CC(C)C)[C@@H]([2H])[C@](C)(O)[C@H]1CC[C@H]2[C@@H]3C[C@H](O)[C@H]4C[C@@H](O)CC[C@]4(C)[C@H]3CC[C@]12C`, for which the half-life in data set [4] came to 5 min. The EC50 on Sonic hedgehog protein was determined as 1100 nM.

As for `CC(C)CCC[C@](C)(O)[C@H]1CC[C@H]2[C@@H]3C[C@H](O)[C@H]4C[C@@H](O)CC[C@]4(C)[C@H]3CC[C@@]21C`, the remaining at 1 h in data set [1] came to 3%. Further, the half-life in data set [4] is 4 min. The result in the data set with Rattus norvegicus [2] and with Rattus norvegicus [2] (tested as the 2H-labelled form) was Active. Moreover, the EC50 at Sonic hedgehog protein was 800 nM. The result with Rattus norvegicus [3] and in the data set on Rattus norvegicus [3] (tested as the 2H-labelled form) was inactive. For the same compound, in the data set with C3H 10T1/2, the “fold change (FC)” value was 15.

Take `[2H]C([2H])(CCCC)C([2H])([2H])[C@](C)(O)[C@H]1CC[C@H]2[C@@H]3C[C@H](O)[C@H]4C[C@@H](O)CC[C@]4(C)[C@H]3CC[C@@]21C`: the remaining at 1 h in data set [1] was found to be 100%. Besides, the EC50 on Sonic hedgehog protein amounted to 300 nM. The “fold change (FC)” value with C3H 10T1/2 was found to be 35.

For the compound `[2H]C([2H])(CC(C)C)C([2H])([2H])[C@](C)(O)[C@H]1CC[C@H]2[C@@H]3C[C@H](O)[C@H]4C[C@@H](O)CC[C@]4(C)[C@H]3CC[C@@]21C`, the half-life in data set [5] was more than 120 min. The remaining at 1 h in data set [1] amounted to 100%. In addition, the EC50 at Sonic hedgehog protein was found to be 800 nM. The “fold change (FC)” value with C3H 10T1/2 was 17.

On to `COCCCC[C@](C)(O)[C@H]1CC[C@H]2[C@@H]3C[C@H](O)[C@H]4C[C@@H](O)CC[C@]4(C)[C@H]3CC[C@@]21C`, for which, in data set [1], the remaining at 1 h is 35%. For the same compound, the EC50 at Sonic hedgehog protein amounted to 3100 nM. Besides, the “fold change (FC)” value in the data set on C3H 10T1/2 turned out to be 3.

`C[C@]12CC[C@H](O)C[C@@H]1[C@@H](O)C[C@@H]1[C@@H]2CC[C@@]2(C)[C@H]1CC[C@@H]2[C@@](C)(O)CCCc1cccnc1`: at Sonic hedgehog protein, the EC50 stood at 1200 nM.

For `CC(C)CCC[C@@](C)(O)[C@H]1CC[C@H]2[C@@H]3C[C@H](O)[C@H]4C[C@@H](O)CC[C@]4(C)[C@H]3CC[C@@]21C`, the EC50 at Sonic hedgehog protein is more than 10000 nM.

With `CCCCCC[C@@](O)(c1ccccc1)[C@H]1CC[C@H]2[C@@H]3C[C@H](O)[C@H]4C[C@@H](O)CC[C@]4(C)[C@H]3CC[C@@]21C`, the remaining at 1 h in data set [1] stood at 69%. At Sonic hedgehog protein, the EC50 was more than 10000 nM.

On to `C[C@]12CC[C@H](O)C[C@@H]1[C@@H](O)C[C@@H]1[C@@H]2CC[C@@]2(C)[C@H]1CC[C@@H]2[C@@](C)(O)CCCc1ccccc1`, for which the remaining at 1 h in data set [1] amounted to 1%. Also, at Sonic hedgehog protein, the EC50 came out at 2500 nM. For the same compound, in the data set with C3H 10T1/2, the “fold change (FC)” value turned out to be 2.

Turning to `C[C@]12CC[C@H](O)C[C@@H]1[C@@H](O)C[C@@H]1[C@@H]2CC[C@@]2(C)[C@H]1CC[C@@H]2[C@@](C)(O)CCCc1ccncc1`, at Sonic hedgehog protein, the EC50 was more than 5000 nM. Moreover, in the data set with C3H 10T1/2, the “fold change (FC)” value was found to be 2.

In the case of `CCCCC[C@](C)(O)[C@H]1CC[C@H]2[C@@H]3C[C@H](O)[C@H]4C[C@@H](O)CC[C@]4(C)[C@H]3CC[C@@]21C`, the 50% effective concentration (EC50) on Sonic hedgehog protein came out at 6600 nM. Besides, the “fold change (FC)” value in the data set with C3H 10T1/2 was determined as 4.

For the compound `[2H][C@@H](CC(C)C)[C@H]([2H])[C@](C)(O)[C@H]1CC[C@H]2[C@@H]3C[C@H](O)[C@H]4C[C@@H](O)CC[C@]4(C)[C@H]3CC[C@]12C`, the half-life in data set [5] was more than 120 min. Moreover, the EC50 at Sonic hedgehog protein is 1000 nM.

As to `CCCCCCC[C@](C)(O)[C@H]1CC[C@H]2[C@@H]3C[C@H](O)[C@H]4C[C@@H](O)CC[C@]4(C)[C@H]3CC[C@@]21C`, on Sonic hedgehog protein, the EC50 was 500 nM. In the data set on C3H 10T1/2, the “fold change (FC)” value amounted to 17.

For the compound `CCCCCC[C@@](O)(CC)[C@H]1CC[C@H]2[C@@H]3C[C@H](O)[C@H]4C[C@@H](O)CC[C@]4(C)[C@H]3CC[C@]12C`, the remaining at 1 h in data set [1] was 9%. Moreover, the EC50 on Sonic hedgehog protein came out at 2900 nM.
